Measurements reported in ChEMBL document CHEMBL1158960, “Constituents of leguminous plants, XIII. New triterpenoid saponins from Wistaria brachybotrys” (J Nat Prod, 1991).

How the values were obtained:
Assay type in all cases: cell-based
Raji [1] = assay: Inhibition of 12-O-tetradecanoylphorbol-13-acetate-induced EBV-early antigen activation in human Raji cells at 1000 molar ratio after 48 hrs relative to TPA; design: scale not given: the % may be the effect or the level left; conditions: human gammaherpesvirus 4
How it was run: (§1)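 EBV-EA activation induced in Raji cells by TPA (20 ng = 32 pmol); test triterpenoid dosed as mol ratio to TPA. Results expressed relative to positive control set at 100%, averages of three determinations ± SD.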

Raji [2] = assay: Inhibition of 12-O-tetradecanoylphorbol-13-acetate-induced EBV-early antigen activation in human Raji cells at 500 molar ratio after 48 hrs relative to TPA; conditions: human gammaherpesvirus 4; how it was run: as §1
Raji [3] = assay: Inhibition of 12-O-tetradecanoylphorbol-13-acetate-induced EBV-early antigen activation in human Raji cells at 100 molar ratio after 48 hrs relative to TPA; design: scale not given: the % may be the effect or the level left; conditions: human gammaherpesvirus 4; how it was run: as §1
Raji [4] = assay: Inhibition of 12-O-tetradecanoylphorbol-13-acetate-induced EBV-early antigen activation in human Raji cells at 10 molar ratio after 48 hrs relative to TPA; design: scale not given: the % may be the effect or the level left; conditions: human gammaherpesvirus 4; how it was run: as §1
[5] = Cytotoxicity against human Raji cells assessed as cell viability at 1000 molar ratio; conditions: read-out: Activity
How it was run: (§2)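 Raji cells exposed to TPA (20 ng = 32 pmol) together with test triterpenoid, dosed as mol ratio to TPA; viability of Raji cells recorded alongside EBV-EA assay, given as percentage.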

[6] = Cytotoxicity against human Raji cells assessed as cell viability at 500 molar ratio; conditions: read-out: Activity; how it was run: as §2
[7] = Cytotoxicity against human Raji cells assessed as cell viability at 100 molar ratio; conditions: read-out: Activity; how it was run: as §2
[8] = Cytotoxicity against human Raji cells assessed as cell viability at 10 molar ratio; conditions: read-out: Activity; how it was run: as §2

`COC(=O)[C@H]1O[C@@H](O[C@H]2CC[C@@]3(C)[C@@H](CC[C@]4(C)[C@@H]3CC=C3[C@@H]5CC(C)(C)CC(=O)[C@]5(C)CC[C@]34C)[C@@]2(C)CO)[C@H](O[C@@H]2OC[C@@H](O)[C@H](O)[C@H]2O[C@@H]2O[C@@H](C)[C@H](O)[C@@H](O)[C@H]2O)[C@@H](O)[C@@H]1O` [WISTARIASAPONIN D] gave an Activity (Raji [1]) of 0%, an EBV-EA activation remaining (% of TPA control) (Raji [2]) of 51% and an Activity (Raji [3]) of 86.1%. For the same compound, the Activity (Raji [4]) was 92.8%, the viability at 1000 molar ratio [5] was 10% and the viability at 500 molar ratio [6] was > 80%. The viability at 100 molar ratio [7] was > 80% and the viability at 10 molar ratio [8] was > 80%.

`CC1(C)CC(=O)[C@]2(C)CC[C@]3(C)C(=CC[C@@H]4[C@@]5(C)CC[C@H](O)[C@](C)(CO)[C@@H]5CC[C@]43C)[C@@H]2C1` [SOYASAPOGENOL E] gave an Activity (Raji [1]) of 0%, an EBV-EA activation remaining (% of TPA control) (Raji [2]) of 0% and an Activity (Raji [3]) of 43.9%. The Activity (Raji [4]) was 89.5%, the viability at 1000 molar ratio [5] was > 80% and the viability at 500 molar ratio [6] was > 80%. The viability at 100 molar ratio [7] was > 80% and the viability at 10 molar ratio [8] was > 80%.

Compound `COC(=O)[C@H]1O[C@@H](O[C@H]2CC[C@@]3(C)[C@@H](CC[C@]4(C)[C@@H]3CC=C3[C@@H]5CC(C)(C)CC(=O)[C@]5(C)CC[C@]34C)[C@@]2(C)CO)[C@H](O[C@@H]2O[C@H](CO)[C@H](O)[C@H](O)[C@H]2O[C@@H]2O[C@@H](C)[C@H](O)[C@@H](O)[C@H]2O)[C@@H](O)[C@@H]1O` [DEHYDROSOYASAPONIN I] has an Activity (Raji [1]) of 50.3%, an EBV-EA activation remaining (% of TPA control) (Raji [2]) of 67.8% and an Activity (Raji [3]) of 88.5%. For the same compound, the Activity (Raji [4]) was 100%, the viability at 1000 molar ratio [5] was 60% and the viability at 500 molar ratio [6] was > 80%. The viability at 100 molar ratio [7] was > 80% and the viability at 10 molar ratio [8] was > 80%.

For `COC(=O)[C@H]1O[C@@H](O[C@H]2CC[C@@]3(C)[C@@H](CC[C@]4(C)[C@@H]3CC=C3[C@@H]5C[C@@](C)(C(=O)OC)C[C@@H](OC(C)=O)[C@]5(C)CC[C@]34C)[C@@]2(C)CO)[C@H](O[C@@H]2OC[C@@H](O)[C@H](O)[C@H]2O[C@@H]2O[C@@H](C)[C@H](O)[C@@H](O)[C@H]2O)[C@@H](O)[C@@H]1O` [WISTARIASAPONIN G], the EBV-EA activation remaining (% of TPA control) (Raji [2]) was 15.4%, the Activity (Raji [3]) was 62.6% and the Activity (Raji [4]) was 79.7%. For the same compound, the viability at 1000 molar ratio [5] was 0%, the viability at 500 molar ratio [6] was 10% and the viability at 100 molar ratio [7] was > 80%. For the same compound, the viability at 10 molar ratio [8] was > 80%.
